Measurements from ChEMBL document CHEMBL4043131, “New prodrugs of two pyrimidine acyclic nucleoside phosphonates: Synthesis and antiviral activity” (Bioorg Med Chem, 2017).
The source made the active and inactive calls. No cut-off for these calls is given here.

Experiments:
Human betaherpesvirus 5 [1] = test: Antiviral activity against Human cytomegalovirus AD169 infected in HEL cells assessed as inhibition of virus-induced cytopathic effect; assay type: functional, cell-based; conditions: Human betaherpesvirus 5, AD169, HEL
Procedure, shortened: (§1)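 Confluent cell monolayers were infected with 100 CCID50 of virus (1 CCID50 = dose infecting 50% of cultures) and incubated with varying compound concentrations. Cytopathicity was scored once complete in untreated infected controls.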

Human betaherpesvirus 5 [2] = test: Antiviral activity against Human cytomegalovirus Davis infected in HEL cells assessed as inhibition of virus-induced cytopathic effect; assay type: functional, cell-based; conditions: Human betaherpesvirus 5, Davis; procedure, shortened: as §1
Human alphaherpesvirus 3 [3] = test: Antiviral activity against wild type thymidine kinase expressing Varicella-Zoster virus Oka infected in HEL cells assessed as inhibition of virus-induced plaque formation; assay type: functional, cell-based; conditions: Human alphaherpesvirus 3, Oka
Procedure, shortened: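 Confluent HEL cultures were inoculated with 20 PFU of VZV and incubated with varying compound concentrations. Plaques were counted once formation was complete in untreated infected controls.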

[4] = (§2) Cytotoxicity against HEL cells assessed as reduction in cell growth after 3 days by coulter counter method; assay type: cell-based; conditions: human, HEL cells
Procedure, shortened: (§3)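 HEL cells were seeded at 5 × 10³ cells/well and grown for 24 h, then given medium containing graded compound concentrations. After 3 days at 37 °C, cells were counted by Coulter counter.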

Human respirovirus 3 = test: Antiviral activity against Parainfluenza virus 3 infected in African green monkey Vero cells assessed as inhibition of virus-induced cytopathic effect; assay type: functional; procedure, shortened: as §1
Human alphaherpesvirus 2 = test: Antiviral activity against Herpes simplex virus 2 G infected in HEL cells assessed as inhibition of virus-induced cytopathic effect; assay type: functional, cell-based; conditions: Human alphaherpesvirus 2, strain G; procedure, shortened: as §1
Feline coronavirus = test: Antiviral activity against Feline coronavirus infected in CRFK cells assessed as inhibition of virus-induced cytopathic effect; assay type: functional, cell-based
Human alphaherpesvirus 3 [5] = test: Antiviral activity against wild type thymidine kinase-deficient Varicella-Zoster virus 07-1 infected in HEL cells assessed as inhibition of virus-induced plaque formation; assay type: functional, cell-based; conditions: Human alphaherpesvirus 3, 07-1, HEL
Procedure, shortened: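 HEL fibroblast monolayers were infected with 20 PFU of VZV and kept with varying compound concentrations. Plaques were counted once formation was complete in untreated infected controls.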

Punta Toro virus = test: Antiviral activity against Punta Toro virus infected in African green monkey Vero cells assessed as inhibition of virus-induced cytopathic effect; assay type: functional; procedure, shortened: as §1
[6] = Antiviral activity against Respiratory syncytial virus A strain long infected in human HeLA cells assessed as inhibition of virus-induced cytopathic effect; assay type: functional, cell-based; procedure, shortened: as §1
Sindbis virus = test: Antiviral activity against Sindbis virus infected in African green monkey Vero cells assessed as inhibition of virus-induced cytopathic effect; assay type: functional; procedure, shortened: as §1
Coxsackievirus B4 = test: Antiviral activity against Coxsackie virus B4 infected in human HeLA cells assessed as inhibition of virus-induced cytopathic effect; assay type: functional, cell-based; procedure, shortened: as §1
[7] = system: Mammalian orthoreovirus 1; test: Antiviral activity against Reovirus-1 infected in African green monkey Vero cells assessed as inhibition of virus-induced cytopathic effect; assay type: functional; procedure, shortened: as §1
[8] = Cytotoxicity against HEL cells assessed as alteration of cell morphology by microscopic analysis; assay type: cell-based; conditions: human
Procedure, shortened: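 MCC is the lowest compound concentration causing a microscopically detectable alteration of cell morphology.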

Influenza B virus = test: Antiviral activity against influenza B virus infected in HEL cells assessed as inhibition of virus-induced cytopathic effect; assay type: functional, cell-based
HEL = test: as §2; assay type: cell-based; conditions: human, hel, 72 h; procedure, shortened: as §3
Human alphaherpesvirus 1 [9] = test: Antiviral activity against thymidine kinase-deficient ACV-resistant Herpes simplex virus 1 KOS infected in HEL cells assessed as inhibition of virus-induced cytopathic effect; assay type: functional, cell-based; conditions: Human alphaherpesvirus 1, KOS
Human alphaherpesvirus 1 [10] = test: Antiviral activity against wild type Herpes simplex virus 1 KOS infected in HEL cells assessed as inhibition of virus-induced cytopathic effect; assay type: functional, cell-based; conditions: Human alphaherpesvirus 1, KOS
Influenza A virus H3N2 = test: Antiviral activity against Influenza A virus H3N2 infected in HEL cells assessed as inhibition of virus-induced cytopathic effect; assay type: functional, cell-based
[11] = system: Vesicular stomatitis virus; test: Antiviral activity against Vesicular stomatitis virus infected in HEL cells assessed as inhibition of virus-induced cytopathic effect; assay type: functional, cell-based
Vaccinia virus = test: Antiviral activity against Vaccinia virus Lederle infected in HEL cells assessed as inhibition of virus-induced cytopathic effect; assay type: functional, cell-based; conditions: Orthopoxvirus vaccinia
Influenza A virus = test: Antiviral activity against Influenza A virus (H1N1) infected in HEL cells assessed as inhibition of virus-induced cytopathic effect; assay type: functional, cell-based

SMILES	EC50 (Human betaherpesvirus 5 [1]) [µM]	EC50 (Human betaherpesvirus 5 [2]) [µM]	EC50 (Human alphaherpesvirus 3 [3]) [µM]	Activity (Human respirovirus 3)	EC50 (Human alphaherpesvirus 2) [µM]	Activity (Feline coronavirus)	EC50 (Human alphaherpesvirus 3 [5]) [µM]	Activity (Punta Toro virus)	Activity [6]	Activity (Sindbis virus)	Activity (Coxsackievirus B4)	Activity [7]	MCC [8] [µM]	other results
CC(C)OC(=O)OCOP(=O)(COCCOc1cc(N)nc(N)n1)OCOC(=O)OC(C)C	90.1	86.3	0.32	inactive	1.01	inactive	0.29	inactive	inactive	inactive	inactive	inactive	> 202	CC50 at 72 h [4]: 15.1 µM
CCOC(=O)[C@H](Cc1ccccc1)NP(=O)(COCCn1cnc(N)nc1=O)N[C@@H](Cc1ccccc1)C(=O)OCC	15.5	7.5	29.4	inactive	39.5	inactive	26.8	inactive	inactive	inactive	inactive	inactive	> 100	Activity (Influenza B virus): inactive; CC50 (HEL): > 100 µM; EC50 (Human alphaherpesvirus 1 [9]): 42 µM; EC50 (Human alphaherpesvirus 1 [10]): 32.5 µM; Activity (Influenza A virus H3N2): inactive; Activity [11]: inactive; EC50 (Vaccinia virus): > 100 µM; Activity (Influenza A virus): inactive
